Laboratory results as given in ChEMBL document CHEMBL1152958 (Bioorg Med Chem, 2009).

Assays:
[1] = target: T1, Prostaglandin G/H synthase 1 (Ovis aries) (UniProt P05979); test: Inhibition of COX1 in ram seminal vesicle at 8 uM by enzyme immunoassay; format: tissue-based
T1 sequence (whole entry): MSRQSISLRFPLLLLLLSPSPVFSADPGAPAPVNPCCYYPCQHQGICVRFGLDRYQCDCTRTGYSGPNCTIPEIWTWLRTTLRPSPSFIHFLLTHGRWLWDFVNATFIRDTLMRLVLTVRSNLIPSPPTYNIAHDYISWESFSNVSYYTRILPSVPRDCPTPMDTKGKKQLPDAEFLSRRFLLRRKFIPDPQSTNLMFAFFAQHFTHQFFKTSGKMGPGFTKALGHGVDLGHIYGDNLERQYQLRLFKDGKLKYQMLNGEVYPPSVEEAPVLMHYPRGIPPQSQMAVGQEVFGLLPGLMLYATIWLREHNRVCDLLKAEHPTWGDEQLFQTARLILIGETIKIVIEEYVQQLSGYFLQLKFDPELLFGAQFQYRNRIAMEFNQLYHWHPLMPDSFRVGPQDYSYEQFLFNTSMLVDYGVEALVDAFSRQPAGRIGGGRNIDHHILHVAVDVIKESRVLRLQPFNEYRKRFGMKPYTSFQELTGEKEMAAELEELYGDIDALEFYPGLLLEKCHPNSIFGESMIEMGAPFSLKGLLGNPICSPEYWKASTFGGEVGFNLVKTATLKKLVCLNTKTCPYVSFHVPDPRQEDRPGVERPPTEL

[2] = target: T2, Prostaglandin G/H synthase 2 (Ovis aries) (UniProt P79208); test: Inhibition of COX2 in sheep placental vesicle at 8 uM by enzyme immunoassay
T2 sequence (whole entry): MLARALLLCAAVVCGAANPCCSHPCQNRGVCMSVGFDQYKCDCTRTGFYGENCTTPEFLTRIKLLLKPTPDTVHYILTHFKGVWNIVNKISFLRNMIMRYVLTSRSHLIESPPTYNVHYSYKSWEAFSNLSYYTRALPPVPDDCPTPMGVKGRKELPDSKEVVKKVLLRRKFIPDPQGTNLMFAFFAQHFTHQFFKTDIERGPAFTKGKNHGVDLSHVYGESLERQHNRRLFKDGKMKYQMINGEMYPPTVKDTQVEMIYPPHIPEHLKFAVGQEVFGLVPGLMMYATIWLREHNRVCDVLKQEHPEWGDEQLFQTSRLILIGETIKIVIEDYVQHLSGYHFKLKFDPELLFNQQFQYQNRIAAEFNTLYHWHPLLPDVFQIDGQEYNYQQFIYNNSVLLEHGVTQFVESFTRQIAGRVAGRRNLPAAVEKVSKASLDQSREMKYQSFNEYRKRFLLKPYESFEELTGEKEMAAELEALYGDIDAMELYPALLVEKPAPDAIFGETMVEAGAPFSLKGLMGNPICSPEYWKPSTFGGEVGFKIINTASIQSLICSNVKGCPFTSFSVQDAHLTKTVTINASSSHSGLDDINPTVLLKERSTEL

[3] = target: T3, Prostaglandin G/H synthase 1 (Ovis aries, UniProt P05979); test: Inhibition of COX1 in ram seminal vesicle by enzyme immunoassay
T3 sequence (P05979 whole entry): T1 sequence (whole entry)
Outline: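 PGE2, the main arachidonic acid metabolite, was quantified by competitive enzyme immunoassay.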

[4] = target: T4, Prostaglandin G/H synthase 2 (Ovis aries, UniProt P79208); test: Inhibition of COX2 in sheep placental vesicle by enzyme immunoassay
T4 sequence (P79208 whole entry): T2 sequence (whole entry)

[5] = target: T5, Polyunsaturated fatty acid 5-lipoxygenase (Homo sapiens) (UniProt P09917); test: Inhibition of 5LOX-mediated LTB4 formation in stimulated human polymorphonuclear leukocytes at 8 uM
T5 sequence (whole entry): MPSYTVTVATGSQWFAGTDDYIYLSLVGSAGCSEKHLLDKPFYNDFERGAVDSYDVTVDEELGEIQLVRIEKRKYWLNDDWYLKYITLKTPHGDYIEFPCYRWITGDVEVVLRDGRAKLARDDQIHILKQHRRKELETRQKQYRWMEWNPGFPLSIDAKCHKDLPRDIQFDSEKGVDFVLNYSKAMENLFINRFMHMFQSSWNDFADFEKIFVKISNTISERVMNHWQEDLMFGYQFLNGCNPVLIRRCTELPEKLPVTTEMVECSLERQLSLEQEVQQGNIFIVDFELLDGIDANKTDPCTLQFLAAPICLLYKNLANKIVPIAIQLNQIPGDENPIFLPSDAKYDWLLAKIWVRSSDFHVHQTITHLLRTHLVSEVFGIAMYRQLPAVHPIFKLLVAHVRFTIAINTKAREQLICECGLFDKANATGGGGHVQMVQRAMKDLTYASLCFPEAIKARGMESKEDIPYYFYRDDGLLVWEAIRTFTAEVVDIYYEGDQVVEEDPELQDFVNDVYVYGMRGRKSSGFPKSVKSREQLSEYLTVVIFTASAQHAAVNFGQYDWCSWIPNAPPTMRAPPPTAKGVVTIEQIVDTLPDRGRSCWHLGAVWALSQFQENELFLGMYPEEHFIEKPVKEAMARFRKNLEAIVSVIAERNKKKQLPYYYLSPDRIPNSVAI
Outline: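 5-LOX-mediated LTB4 formation was measured in stimulated human polymorphonuclear leukocytes in 96-well format. […] For IC50, at least 3 concentrations were tested in at least 3 independent experiments, each in duplicate, and IC50 was derived from a semilogarithmic dose plot. Results are given as means ± S.D.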

[6] = target: T6, Polyunsaturated fatty acid 5-lipoxygenase (Homo sapiens, UniProt P09917); test: Inhibition of 5LOX-mediated LTB4 formation in stimulated human polymorphonuclear leukocytes
T6 sequence (P09917 whole entry): T5 sequence (whole entry)
Outline: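 5-LOX-mediated LTB4 formation was measured in stimulated human polymorphonuclear leukocytes in 96-well format. For IC50, at least 3 concentrations were tested in at least 3 independent experiments, each in duplicate, and IC50 was derived from a semilogarithmic dose plot. Results are given as means ± S.D.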

inhibition [1] [%]	inhibition [2] [%]	IC50 ([3]; read-out: IC50) [nM]	IC50 ([4]; read-out: IC50) [nM]	inhibition [5] [%]	IC50 ([6]; read-out: IC50) [nM]	IC50 [3]	IC50 [4]	IC50 [6]	Compound
45.1	47.8	11400	7700	27.8	15000	–	–	–	C=CCc1ccc(OC)c(-c2ccc(OC)c(CC=C)c2)c1
90.8	95.3	100	60	96.4	1500	–	–	–	C=CCc1ccc(O)c(-c2ccc(OC)c(CC=C)c2)c1 [METHYLHONOKIOL]
6.8	13.8	–	–	64.9	4500	–	–	–	C=CCc1ccc(OC(C)=O)c(-c2ccc(OC(C)=O)c(CC=C)c2)c1
84.8	75.1	600	2700	100	1000	–	–	–	C=CCc1ccc(O)c(-c2ccc(O)c(/C=C/C)c2)c1
18	56.3	–	4900	76.3	2200	–	–	–	C=CCc1ccc(OC(C)=O)c(-c2ccc(OC)c(CC=C)c2)c1

The next lines start with the molecule.

Compound	inhibition [1] [%]	inhibition [2] [%]	IC50 ([3]; read-out: IC50) [nM]	IC50 ([4]; read-out: IC50) [nM]	inhibition [5] [%]	IC50 ([6]; read-out: IC50) [nM]	IC50 [3]	IC50 [4]	IC50 [6]
C=CCc1ccc(O)c(-c2ccc(O)c(CC=C)c2)c1 [HONOKIOL]	91	88.3	1800	2100	94	4200	–	–	–
C=CCc1ccc(O)c(-c2ccc(OC)c(/C=C/C)c2)c1	80.5	81.5	700	200	99.3	2100	–	–	–
CCCc1ccc(OC)c(-c2ccc(OC)c(CCC)c2)c1	27.3	49.4	> 20000	6900	24.4	–	–	–	–
CCCc1ccc(O)c(-c2ccc(O)c(CCC)c2)c1	89.6	81.6	800	2100	99.9	1700	–	–	–
COc1ccc(-c2cc(CC3CO3)ccc2O)cc1CC1CO1 (centres undefined)	–	–	–	–	–	–	Not Active	Not Active	Not Active
C=CCc1ccc(O)c(-c2ccc(OC)c(/C=C\C)c2)c1	68.6	62.7	2800	900	99.9	1100	–	–	–
CCCc1ccc(O)c(-c2ccc(OC)c(CCC)c2)c1	56.5	11.6	7700	–	97.1	1400	–	–	–
